Experimental data published in ChEMBL document CHEMBL1154069, “Active site directed docking studies: synthesis and pharmacological evaluation of cis-2,6-dimethyl piperidine sulfonamides as inhibitors of acetylcholinesterase” (Eur J Med Chem, 2009).
pIC50: −log10 of the molar value. Activity calls are given as the source filed them. The rule behind the calls is not given here.

Tests used:
[1] = biological target: T1, Acetylcholinesterase (Rattus norvegicus, UniProt P37136); assay: Inhibition of Wistar rat brain homogenate AChE by Ellman's assay
T1 sequence (P37136 whole entry): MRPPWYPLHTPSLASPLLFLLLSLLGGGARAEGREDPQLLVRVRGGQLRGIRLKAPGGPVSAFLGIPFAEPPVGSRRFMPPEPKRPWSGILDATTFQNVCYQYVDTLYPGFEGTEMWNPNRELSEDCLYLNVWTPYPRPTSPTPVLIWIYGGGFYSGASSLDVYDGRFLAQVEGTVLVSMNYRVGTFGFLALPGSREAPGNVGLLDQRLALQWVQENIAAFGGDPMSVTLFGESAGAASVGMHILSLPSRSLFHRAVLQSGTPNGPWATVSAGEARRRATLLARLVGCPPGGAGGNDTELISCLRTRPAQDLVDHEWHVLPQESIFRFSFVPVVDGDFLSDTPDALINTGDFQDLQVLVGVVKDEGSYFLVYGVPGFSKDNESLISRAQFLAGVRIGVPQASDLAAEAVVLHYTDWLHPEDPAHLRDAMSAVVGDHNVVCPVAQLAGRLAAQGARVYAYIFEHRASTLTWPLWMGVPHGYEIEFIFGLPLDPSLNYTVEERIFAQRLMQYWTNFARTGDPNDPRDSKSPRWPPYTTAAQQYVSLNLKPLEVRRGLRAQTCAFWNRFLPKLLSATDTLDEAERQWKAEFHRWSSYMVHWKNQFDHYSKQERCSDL
Summary of the method: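 Enzyme from Wistar rat brain homogenised 5 min in 0.1 M KH2PO4 pH 8; protein by Lowry (BSA standard). Inhibitor preincubated 10 min with enzyme, buffer and DTNB before adding acetylthiocholine iodide (fresh, pH 7 phosphate). A412 read every 1 min for 10 min at 37 °C. Activity as percentage of uninhibited enzyme; duplicates, means reported.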

[2] = biological target: Acetylcholinesterase (Homo sapiens, UniProt P22303); assay: Inhibition of human serum AChE by Ellman's assay
[3] = biological target: Acetylcholinesterase (Electrophorus electricus, UniProt O42275); assay: Inhibition of electric eel AChE by Ellman's method
Summary of the method: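 Commercial electric eel enzyme assayed like rat brain AChE: inhibitor, buffer and DTNB preincubated 10 min, acetylthiocholine iodide added, A412 followed each minute over 10 min at 37 °C. Percentage inhibition versus uninhibited activity at varied concentrations; duplicates averaged. Neostigmine reference 25–500 nM.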

[4] = test system: Rattus norvegicus; assay: Antiamnesic activity against scopolamine-induced memory loss in rat assessed as basal latency to reach shock free zone 1 at 0.1 mg/kg, ip; type: functional; details: route intraperitoneal
[5] = test system: Rattus norvegicus; assay: Antiamnesic effect against scopolamine-induced memory loss in rat assessed as basal latency to reach shock free zone 2 at 0.1 mg/kg, ip; type: functional; details: route intraperitoneal
[6] = test system: Rattus norvegicus; assay: Antiamnesic activity against scopolamine-induced memory loss in rat assessed as basal latency to reach shock free zone 3 at 0.1 mg/kg, ip; type: functional; details: route intraperitoneal
[7] = test system: Rattus norvegicus; assay: Antiamnesic activity against scopolamine-induced acquisition memory loss in rat assessed as times of step-down at 0.1 mg/kg, ip by step-down passive avoidance test; type: functional; details: route intraperitoneal
[8] = test system: Rattus norvegicus; assay: Antiamnesic activity against scopolamine-induced memory loss in rat assessed as reversal of number of mistakes made in 15 min at 0.1 mg/kg, ip; type: functional, organism-based; set-up: dose 0.1 mg/kg

Acetylcholinesterase (Homo sapiens, UniProt P22303), sequence (P22303 whole entry): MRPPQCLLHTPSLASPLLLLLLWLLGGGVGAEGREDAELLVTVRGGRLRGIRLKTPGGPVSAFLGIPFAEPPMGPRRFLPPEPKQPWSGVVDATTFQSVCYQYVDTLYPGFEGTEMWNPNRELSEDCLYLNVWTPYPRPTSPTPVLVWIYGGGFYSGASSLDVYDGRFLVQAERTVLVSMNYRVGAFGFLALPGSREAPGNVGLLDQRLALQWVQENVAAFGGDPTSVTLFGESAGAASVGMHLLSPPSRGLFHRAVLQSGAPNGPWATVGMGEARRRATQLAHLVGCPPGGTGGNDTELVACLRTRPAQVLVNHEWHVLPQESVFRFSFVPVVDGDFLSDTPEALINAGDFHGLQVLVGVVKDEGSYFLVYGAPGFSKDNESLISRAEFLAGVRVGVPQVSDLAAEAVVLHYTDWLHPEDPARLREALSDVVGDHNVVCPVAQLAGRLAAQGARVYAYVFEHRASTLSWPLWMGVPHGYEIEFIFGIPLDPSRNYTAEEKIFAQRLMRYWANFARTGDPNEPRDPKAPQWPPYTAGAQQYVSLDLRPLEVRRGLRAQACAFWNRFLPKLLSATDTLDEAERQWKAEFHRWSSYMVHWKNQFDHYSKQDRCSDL
Acetylcholinesterase (Electrophorus electricus, UniProt O42275), sequence (O42275 whole entry): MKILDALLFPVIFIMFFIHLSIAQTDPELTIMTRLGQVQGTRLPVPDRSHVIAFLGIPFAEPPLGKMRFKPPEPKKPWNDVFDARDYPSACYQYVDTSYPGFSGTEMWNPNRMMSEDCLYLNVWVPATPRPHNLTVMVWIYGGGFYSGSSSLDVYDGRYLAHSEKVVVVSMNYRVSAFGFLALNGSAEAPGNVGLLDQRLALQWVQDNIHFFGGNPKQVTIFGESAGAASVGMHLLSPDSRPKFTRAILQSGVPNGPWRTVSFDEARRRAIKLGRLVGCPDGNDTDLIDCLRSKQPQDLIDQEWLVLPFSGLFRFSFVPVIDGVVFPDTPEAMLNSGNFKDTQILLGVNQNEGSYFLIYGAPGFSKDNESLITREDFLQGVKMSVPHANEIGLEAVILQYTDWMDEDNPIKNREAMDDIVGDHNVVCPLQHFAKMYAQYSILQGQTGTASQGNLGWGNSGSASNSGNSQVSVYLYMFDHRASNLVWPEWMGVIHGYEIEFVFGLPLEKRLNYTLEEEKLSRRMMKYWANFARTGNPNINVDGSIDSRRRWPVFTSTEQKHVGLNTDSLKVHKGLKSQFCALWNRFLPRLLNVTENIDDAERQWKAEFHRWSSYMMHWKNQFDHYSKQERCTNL

Question: `C[C@@H]1CCC[C@H](C)N1S(C)(=O)=O` was tested. Which pIC50 [1] did it give?
Answer: 7.07

Question: And the pIC50 [2]?
Answer: 7.12

Question: What about the pIC50 [3] of the same molecule?
Answer: 7.05

Question: What about the Activity [4] of the same molecule?
Answer: 20 s

Question: And the Activity [5]?
Answer: 4 s

Question: And the Activity [6]?
Answer: 0.7 s

Question: And the Activity [7]?
Answer: 2 times

Question: What about the Activity [8] of the same molecule?
Answer: Active

Question: With `CN(C)C(=O)Oc1cccc([N+](C)(C)C)c1` [NEOSTIGMINE BROMIDE] as the molecule, how does the pIC50 [1] read?
Answer: 7.40

Question: What about the pIC50 [3] of the same molecule?
Answer: 7.28

Question: How did the pIC50 [1] turn out when `C[C@@H]1CCC[C@H](C)N1S(=O)(=O)c1ccc(C(C)(C)C)cc1` was run?
Answer: 6.33

Question: And the pIC50 [2]?
Answer: 6.34

Question: What about the pIC50 [3] of the same molecule?
Answer: 6.35

Question: And the Activity [4]?
Answer: 28 s

Question: And the Activity [5]?
Answer: 9 s

Question: What about the Activity [6] of the same molecule?
Answer: 6 s

Question: And the Activity [7]?
Answer: 4 times

Question: `C[C@@H]1CCC[C@H](C)N1S(=O)(=O)c1ccccc1` was tested. Which pIC50 [1] did it give?
Answer: 6.44

Question: And the pIC50 [2]?
Answer: 6.41

Question: What about the pIC50 [3] of the same molecule?
Answer: 6.41

Question: What about the Activity [4] of the same molecule?
Answer: 26 s

Question: What about the Activity [5] of the same molecule?
Answer: 7 s

Question: And the Activity [6]?
Answer: 4 s

Question: What about the Activity [7] of the same molecule?
Answer: 4 times

Question: `C[C@@H]1CCC[C@H](C)N1S(=O)(=O)c1ccccc1[N+](=O)[O-]` was tested. Which pIC50 [1] did it give?
Answer: 6.71

Question: What about the pIC50 [2] of the same molecule?
Answer: 6.73

Question: And the pIC50 [3]?
Answer: 6.74

Question: What about the Activity [4] of the same molecule?
Answer: 17 s

Question: What about the Activity [5] of the same molecule?
Answer: 5 s

Question: And the Activity [6]?
Answer: 0.9 s

Question: What about the Activity [7] of the same molecule?
Answer: 2 times

Question: What about the Activity [8] of the same molecule?
Answer: Active

Question: What does the source list for `Cc1ccc(S(=O)(=O)N2[C@H](C)CCC[C@@H]2C)cc1`?
Answer: pIC50 [1]: 6.44; pIC50 [2]: 6.43; pIC50 [3]: 6.44; Activity [4]: 27 s; Activity [5]: 8 s; Activity [6]: 5 s; Activity [7]: 4 times

Question: Which results are given for `C[C@@H]1CCC[C@H](C)N1S(=O)(=O)c1cc(Cl)ccc1Cl`?
Answer: pIC50 [1]: 7.12; pIC50 [2]: 7.05; pIC50 [3]: 7.09; Activity [4]: 16 s; Activity [5]: 4 s; Activity [6]: 0.8 s; Activity [7]: 2 times; Activity [8]: Active

Question: Which results are given for `C[C@@H]1CCC[C@H](C)N1S(=O)(=O)c1cccc([N+](=O)[O-])c1`?
Answer: pIC50 [1]: 6.73; pIC50 [2]: 6.72; pIC50 [3]: 6.70; Activity [4]: 22 s; Activity [5]: 6 s; Activity [6]: 4 s; Activity [7]: 4 times; Activity [8]: Active

Question: Which results are given for `C[C@@H]1CCC[C@H](C)N1S(=O)(=O)c1ccc(Cl)cc1`?
Answer: pIC50 [1]: 6.49; pIC50 [2]: 6.50; pIC50 [3]: 6.51; Activity [4]: 25 s; Activity [5]: 8 s; Activity [6]: 5 s; Activity [7]: 3 times

Question: `C[C@@H]1CCC[C@H](C)N1S(=O)(=O)c1ccc([N+](=O)[O-])cc1` was tested. Which pIC50 [1] did it give?
Answer: 5.92

Question: And the pIC50 [2]?
Answer: 5.94

Question: What about the pIC50 [3] of the same molecule?
Answer: 5.92

Question: And the Activity [4]?
Answer: 34 s

Question: What about the Activity [5] of the same molecule?
Answer: 9 s

Question: What about the Activity [6] of the same molecule?
Answer: 7 s

Question: And the Activity [7]?
Answer: 3 times
